The text below walks through data of ChEMBL document CHEMBL4732059, “Structure-guided modification of isoxazole-type FXR agonists: Identification of a potent and orally bioavailable FXR modulator” (Eur J Med Chem, 2021).

The target of data set [1] is T1, Bile acid receptor (Homo sapiens) (UniProt Q96RI1).
T1 sequence (whole entry): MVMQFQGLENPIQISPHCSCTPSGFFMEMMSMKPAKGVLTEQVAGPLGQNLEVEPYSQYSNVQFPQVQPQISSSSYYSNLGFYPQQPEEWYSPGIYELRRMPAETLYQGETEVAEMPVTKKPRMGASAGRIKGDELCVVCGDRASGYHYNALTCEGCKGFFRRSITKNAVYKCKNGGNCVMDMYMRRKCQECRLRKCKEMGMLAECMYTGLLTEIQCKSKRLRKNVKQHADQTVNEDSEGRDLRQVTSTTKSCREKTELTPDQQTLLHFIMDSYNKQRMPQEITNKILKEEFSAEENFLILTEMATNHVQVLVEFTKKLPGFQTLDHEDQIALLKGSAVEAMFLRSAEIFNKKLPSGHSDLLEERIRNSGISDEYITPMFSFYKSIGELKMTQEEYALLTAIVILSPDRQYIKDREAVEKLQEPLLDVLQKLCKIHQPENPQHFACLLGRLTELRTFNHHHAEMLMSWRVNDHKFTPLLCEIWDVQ
As to the kind of experiment: Agonist activity at human FXR in HepG2 cells assessed as nuclear translocation at 1 uM for 16 hrs by immunofluorescence analysis. The data set is classed as cell-based. Particulars: filed as agonist.

In data set [2] the test system is HepG2. As to the kind of experiment: Cytotoxicity against human HepG2 cells assessed as cell viability upto 40 uM after 48 hrs by MTT assay. The data set is classed as cell-based. Particulars: hepg2, 48 h. The method in brief: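 HepG2 cells in DMEM/10% FBS seeded at 1×10⁵/mL and grown 24 h, then exposed to 0.1, 1, 10, 40 and 80 µM for 48 h. MTT (5 mg/mL stock) added for 4 h at 37 °C in the dark, formazan dissolved in DMSO, absorbance read at 490 nm; mean ± SD, n = 3.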
On the technique in general: Tetrazolium dyes change colour on reduction, which living cells bring about.

Data set [3] is described as follows: AUC (0 to t) in C57BL/6J mouse at 20 mg/kg, po measured upto 24 hrs by LC-MS analysis. The data set is classed as ADME, organism-based. Set-up: route oral, dose 20 mg/kg, time <=24. The settings on record: in vivo. In outline: (§1)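 Male C57BL/6J mice (22–24 g, n = 5), single oral dose 20 mg/kg in 0.5% CMC-Na PBS. Plasma sampled at 0.25, 0.5, 1, 2, 4, 8, 12 and 24 h, centrifuged, and supernatant analysed by LC-MS/MS in positive ion mode. Parameters from noncompartmental analysis; mean ± SD, n = 5.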

The nature of data set [4]: Half life in C57BL/6J mouse at 20 mg/kg, po measured upto 24 hrs by LC-MS analysis. The settings on record: in vivo. The data set is classed as ADME, organism-based. In outline:
as §1

Data set [5] concerns HepG2. As to the kind of experiment: Upregulation of FXR level in human HepG2 cells at 1 to 10 uM for 16 hrs by Western blot analysis. In kind it is functional, cell-based. The settings on record: dose 1-10 µM. In outline: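 HepG2 cells treated for 16 h, washed, lysed on ice and centrifuged; protein quantified by BCA. Equal protein run on 12% SDS-PAGE and transferred to PVDF. Probed overnight at 4 °C with anti-FXR, […], anti-CYP7A1 or anti-BSEP antibody, then HRP secondary 1 h at 37 °C; ECL detection.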
A general note: A western blot detects proteins with antibodies after separation by electrophoresis.

Data set [6] in a line: Tmax in C57BL/6J mouse at 20 mg/kg, po measured upto 24 hrs by LC-MS analysis. The data set is classed as ADME, organism-based. Particulars: in vivo. The method in brief: as §1
Data set [7] can be described thus: Cmax in C57BL/6J mouse at 20 mg/kg, po measured upto 24 hrs by LC-MS analysis. In kind it is ADME, organism-based. The settings on record: in vivo. Set-up: route oral, dose 20 mg/kg, time <=24. In outline: as §1

The source made the active and inactive calls. The rule behind the calls is not given here.

Turning to `CC(C)c1onc(-c2c(Cl)cccc2Cl)c1COc1ccc(/C=C/c2cccc(C(=O)O)c2)c(Cl)c1`, the outcome in data set [1] was Active. Also, in data set [2], the Activity result is listed as “Non-Toxic”.

In general, AUC(0-t) refers to the area under the concentration-time curve up to a stated or last time point. The low end stands for less exposure, the high end for more exposure. A word on the half-life: it is how long it takes for the measured level to halve. The term Tmax denotes the time at which the peak concentration occurs. One may read the Cmax as the peak of the concentration-time curve. In turn, `O=C(O)c1cccc(NC(=O)N2CCC(OCc3c(-c4ccccc4OC(F)(F)F)noc3C3CC3)CC2)c1` showed an AUC(0-t) at 24 h in data set [3] of 36100 ng·h/mL. In addition, in data set [4], the half-life was 10.6 h. In data set [5], the outcome was Active. Also, the time of peak concentration (Tmax) in data set [6] worked out at 4.8 h. The Activity result in data set [2] was “Non-Toxic”. Further, the Cmax in data set [7] turned out to be 2350 ng/mL.
